Assay results: ChEMBL document CHEMBL1151259, “Hemisynthetic secofriedelane triterpenes with inhibitory activity against the growth of human tumor cell lines in vitro” (J Nat Prod, 2004)

Experiments:
MCF7 = test: Cytotoxicity against human MCF7 cells after 48 hrs by SRB assay; type: functional, cell-based; details: MCF7, 48 h
How it was run: (§1)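 Compounds dissolved in DMSO and freshly diluted in culture medium, final DMSO 0.25%. Growth inhibition read by sulforhodamine B protein staining per the NCI screening protocol. Doxorubicin as positive control. GI50 given as mean ± SEM of 3-6 independent experiments, each in duplicate.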

SF-268 = test: Cytotoxicity against human SF268 cells after 48 hrs by SRB assay; type: functional, cell-based; details: SF-268, 48 h; how it was run: as §1
NCI-H460 = test: Cytotoxicity against human NCI-H460 cells after 48 hrs by SRB assay; type: functional, cell-based; details: NCI-H460, 48 h; how it was run: as §1
[1] = Antiproliferative activity against human lymphocytes; type: cell-based; details: Lymphocyte

Row | Structure (SMILES) | GI50 (MCF7) | GI50 (SF-268) | GI50 (NCI-H460) | IC50 (MCF7) | IC50 [1] | IC50 (SF-268) | IC50 (NCI-H460)
1 | CC1(C)CC[C@]2(C)CC[C@]3(C)[C@H]4CC[C@@]5(C)[C@@H](CCC(=O)[C@]5(C)O)[C@]4(C)CC[C@@]3(C)[C@@H]2C1 | > 50 µM | > 50 µM | > 50 µM |  |  |  | 
2 | COc1cccc2c1C(=O)c1c(O)c3c(c(O)c1C2=O)C[C@@](O)(C(=O)CO)C[C@@H]3O[C@H]1C[C@H](N)[C@H](O)[C@H](C)O1 [DOXORUBICIN] | 0.0428 µM | 0.094 µM | 0.094 µM |  |  |  | 
3 | COC(=O)CC[C@H]1[C@]2(C)CC[C@@]3(C)[C@@H]4CC(C)(C)CC[C@]4(C)CC[C@]3(C)[C@H]2CC[C@]1(C)C(C)=O | > 110 µM | > 110 µM | > 110 µM |  |  |  | 
4 | CC(=O)[C@@]1(C)CC[C@H]2[C@@](C)(CC[C@@]3(C)[C@@H]4CC(C)(C)CC[C@]4(C)CC[C@]23C)[C@@H]1CCC(=O)O | 26.9 µM | 24.6 µM | 32.8 µM |  |  |  | 
5 | C[C@@H](C(=O)O)[C@@]1(C)CC[C@H]2[C@@](C)(CC[C@@]3(C)[C@@H]4CC(C)(C)CC[C@]4(C)CC[C@]23C)[C@@H]1CC=O |  |  |  | 5.4 µM | 10.7 µM | 5.4 µM | 5.4 µM
6 | CC(=O)[C@@]1(C)CC[C@H]2[C@@](C)(CC[C@@]3(C)[C@@H]4CC(C)(C)CC[C@]4(C)CC[C@]23C)[C@@H]1CC(=O)O | 10.9 µM | 12.9 µM | 17.6 µM |  |  |  | 
7 | CC1(C)CC[C@]2(C)CC[C@]3(C)[C@H]4CC[C@@]5(C)[C@@H](CCC(=O)[C@@]5(C)O)[C@]4(C)CC[C@@]3(C)[C@@H]2C1 | > 110 µM | > 110 µM | > 110 µM |  |  |  | 
8 | COC(=O)C[C@H]1[C@]2(C)CC[C@@]3(C)[C@@H]4CC(C)(C)CC[C@]4(C)CC[C@]3(C)[C@H]2CC[C@]1(C)C(C)=O | 101 µM | 106 µM | 93.9 µM |  |  |  | 
